Consider 2 molecules from ChEMBL document CHEMBL1136962, “Galactosyl prodrug of ketorolac: synthesis, stability, and pharmacological and pharmacokinetic evaluations” (J Med Chem, 2009).

Calls of active or inactive are those of the source. No cut-off for these calls is given here. Where only a bound is given, the exact number is not on record here.

Data set [1] in a line: Chemical stability assessed as hydrolysis half life in 0.1N HCl at pH 1. The format is physicochemical. The gist of the method: (§1)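 Solutions of 100 µg/mL (ketorolac tris salt at 90.5 µg/mL) held at 37 °C for 24 h in 0.1 N HCl (pH 1), phosphate buffer pH 7.4 or 8.0, or plasma. Samples taken hourly; plasma samples extracted with acetonitrile (1:2) and centrifuged. Remaining ester measured by HPLC diode array at 313 nm. Pseudo-first-order t1/2 from log plots over time; mean ± SEM.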

Data set [2] can be described thus: Chemical stability assessed as hydrolysis half life in phosphate buffer at pH 7.4. In kind it is physicochemical. In outline:
as §1

Data set [3] is described as follows: Chemical stability assessed as hydrolysis half life in phosphate buffer at pH 8.0. In kind it is physicochemical. In outline:
as §1

Data set [4] in a line: Stability in rat plasma assessed as half life. In kind it is ADME, cell-free. The gist of the method: as §1
In data set [5] the test system is Mus musculus. Kind of data set: Analgesic activity against acetic acid-induced writhing in po dosed Swiss mouse administered 1 hr before acetic acid challenge measured after 5 mins for 20 mins. The format is functional, organism-based. The gist of the method:
(§2)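 Male Swiss mice (20-25 g), fasted overnight, water allowed, six per group. Oral dosing with CMC vehicle given 1 h before ip 0.6% acetic acid or ip magnesium sulfate 120 mg/kg. Abdominal constriction, trunk turning and hind-leg extension counted: for acetic acid over 20 min starting 5 min post-injection, for MgSO4 over 5 min. Mean ± SEM.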

The subject of data set [6] is Mus musculus. The data set is described as follows: Analgesic activity against acetic acid-induced writhing in Swiss mouse at 0.163 mg/kg, po administered 1 hr before acetic acid challenge measured after 5 mins for 20 mins. In kind it is functional, organism-based. More on the design: dose 0.163 mg/kg. In outline:
as §2

In data set [7] the test system is Mus musculus. The data set is described as follows: Analgesic activity against magnesium sulfate-induced writhing in po dosed Swiss mouse administered 1 hr before magnesium sulfate challenge measured for 5 mins. The format is functional, organism-based. The gist of the method:
as §2

For data set [8], the system named is Mus musculus. Kind of data set: Gastrointestinal toxicity in fasted Swiss mouse assessed ulcer index at 0.163 mg/kg, po after 4 hrs. The format is organism-based. More on the design: dose 0.163 mg/kg, route oral. The note with it: in vivo. The gist of the method:
(§3)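 Male Swiss mice, fasted 16-18 h, n = 6 per group, dosed orally (vehicle 0.5% CMC). Killed 4 h later; stomach opened along greater curvature, rinsed with saline and examined under magnifier. Scoring: irritation 1, lesions 1-3 mm 5, lesions >3 mm 10. Gastric lesion score and ulcer number given as mean ± SEM.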

Data set [9] relates to Rattus norvegicus. The data set is described as follows: Half life in Wistar rat assessed as ketorolac release at 0.163 mg/kg, po. In kind it is ADME, organism-based. More on the design: dose 0.163 mg/kg, route oral. The note with it: in vivo. The gist of the method: (§4)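 Male Wistar rats (200 ± 20 g), single oral dose; killed by decapitation at […], at least three rats per time point, each measured in triplicate. Plasma deproteinized with acetonitrile, centrifuged, organic phase analyzed by C18 HPLC at 313 nm with tolmetine internal standard. Calibration 0.1-100 µg/mL in drug-free matrix. Parameters taken from semilog concentration-time plots.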

Data set [10] concerns Rattus norvegicus. Kind of data set: Tmax in Wistar rat assessed as ketorolac release at 0.163 mg/kg, po. In kind it is ADME, organism-based. Also noted: dose 0.163 mg/kg, route oral. The note with it: in vivo. In outline: as §4
Data set [11] concerns Rattus norvegicus. The data set is described as follows: Cmax in Wistar rat assessed as ketorolac release at 0.163 mg/kg, po. In kind it is ADME, organism-based. Also noted: dose 0.163 mg/kg, route oral. To be noted: in vivo. The gist of the method:
as §4

Data set [12] deals with Rattus norvegicus. The data set is described as follows: AUC (0 to 6 hrs) in Wistar rat assessed as ketorolac release at 0.163 mg/kg, po. In kind it is ADME, organism-based, Plasma. More on the design: time < 6 hr, dose 0.163 mg/kg, route oral. To be noted: in vivo. The gist of the method: as §4
The test system of data set [13] is Rattus norvegicus. Kind of data set: AUMC (0 to 6 hrs) in Wistar rat assessed as ketorolac release at 0.163 mg/kg, po. The format is ADME, organism-based. More on the design: dose 0.163 mg/kg, route oral. To be noted: in vivo. In outline:
as §4

Data set [14] has as its system Rattus norvegicus. The data set is described as follows: Mean residence time in Wistar rat assessed as time required for 63.2% of administered dose to be eliminated as ketorolac at 0.163 mg/kg, po. The format is ADME, organism-based. Also noted: dose 0.163 mg/kg, route oral. To be noted: in vivo. In outline: as §4
In data set [15] the test system is Rattus norvegicus. Kind of data set: Systemic clearance in Wistar rat assessed as ketorolac release at 0.163 mg/kg, po. The format is ADME, organism-based. Also noted: dose 0.163 mg/kg, route oral. To be noted: in vivo. In outline:
as §4

Data set [16] concerns Rattus norvegicus. The data set is described as follows: Elimination half life in Wistar rat assessed as ketorolac release at 0.163 mg/kg, po. The format is ADME, organism-based. Also noted: dose 0.163 mg/kg, route oral. To be noted: in vivo. In outline:
as §4

In data set [17] the test system is Mus musculus. The data set is described as follows: Antiinflammatory activity in Swiss mouse assessed as reduction in carrageenan-induced hind paw edema at 0.1 mg/kg, po administered 1 hr before carrageenan challenge. The format is functional, organism-based. Also noted: dose 0.1 mg/kg. The gist of the method: (§5)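 Male Swiss mice, six per group, dosed orally (CMC vehicle) 1 h before subplantar injection of 50 µL of 1% λ-carrageenan in saline into the right hind paw. Paw volume read by plethysmometer at intervals up to 96 h. Edema taken as volume minus basal volume measured just before injection. Mean ± SEM.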

The test system of data set [18] is Mus musculus. Kind of data set: Antiinflammatory activity in Swiss mouse assessed as reduction in carrageenan-induced hind paw edema at 10 mg/kg, po administered 1 hr before carrageenan challenge measured after 48 hrs. The format is functional, organism-based. Also noted: dose 10 mg/kg. In outline:
as §5

Data set [19] concerns Mus musculus. The data set is described as follows: Gastrointestinal toxicity in fasted Swiss mouse assessed ulcer index at 0.1 mg/kg, po after 4 hrs. The format is organism-based. More on the design: dose 0.1 mg/kg, route oral. To be noted: in vivo. The gist of the method:
as §3

Data set [20] can be described thus: Half life in Wistar rat at 0.1 mg/kg, po. To be noted: in vivo. More on the design: dose 0.1 mg/kg, route oral. In kind it is ADME, organism-based. The gist of the method: as §4
The nature of data set [21]: Tmax in Wistar rat at 0.1 mg/kg, po. In kind it is ADME, organism-based. More on the design: dose 0.1 mg/kg, route oral. To be noted: in vivo. In outline: as §4
The nature of data set [22]: Cmax in Wistar rat at 0.1 mg/kg, po. The format is ADME, organism-based. More on the design: dose 0.1 mg/kg, route oral. The note with it: in vivo. The gist of the method:
as §4

Data set [23] can be described thus: AUC (0 to 6 hrs) in Wistar rat at 0.1 mg/kg, po. In kind it is ADME, organism-based. More on the design: time < 6 hr, dose 0.1 mg/kg, route oral. The note with it: plasma. The gist of the method: as §4
Data set [24] has as its system Rattus norvegicus. Kind of data set: AUMC (0 to 6 hrs) in Wistar rat at 0.1 mg/kg, po. In kind it is ADME, organism-based. More on the design: dose 0.1 mg/kg, route oral. To be noted: in vivo. The gist of the method:
as §4

Data set [25] can be described thus: Mean residence time in Wistar rat assessed as time required for 63.2% of administered dose to be eliminated at 0.1 mg/kg, po. In kind it is ADME, organism-based. Also noted: dose 0.1 mg/kg, route oral. To be noted: in vivo. The gist of the method:
as §4

The nature of data set [26]: Systemic clearance in Wistar rat at 0.1 mg/kg, po. In kind it is ADME, organism-based. Also noted: dose 0.1 mg/kg, route oral. To be noted: in vivo. The gist of the method:
as §4

The nature of data set [27]: Elimination half life in Wistar rat at 0.1 mg/kg, po. The format is ADME, organism-based. Also noted: dose 0.1 mg/kg, route oral. The note with it: in vivo, read-out: beta t1/2 (converted). The gist of the method: as §4

Take `O=C(c1ccccc1)c1ccc2n1CC[C@@H]2C(=O)OC[C@H]1OC(O)[C@H](O)[C@@H](O)[C@H]1O` (stereo partly drawn): the half-life is 2.1 h in data set [1], > 4 h in [2], > 4 h in [3] and 1.5 h in [4]. The Activity result in the data set with Mus musculus [5] and with Mus musculus [7] was “Dose-dependent effect” in each case. Further, the outcome with Mus musculus [6] was Active. Besides, the UI with Mus musculus [8] was 1. The t1/2 with Rattus norvegicus [9] turned out to be 5.23 h. Also, the Tmax in the data set with Rattus norvegicus [10] is 1 h. The Cmax in the data set on Rattus norvegicus [11] stood at 240 ng/mL. Also, the AUC in the data set with Rattus norvegicus [12] is 935 ng·h/mL. Also, the AUMC in the data set with Rattus norvegicus [13] was found to be 5600 ng·h/mL. Moreover, the MRT with Rattus norvegicus [14] worked out at 4.5 h. For the same molecule, the CL in the data set with Rattus norvegicus [15] was determined as 80.36 mL/h. Besides, the “beta t1/2” value with Rattus norvegicus [16] amounted to 2.4 h.
`O=C(c1ccccc1)c1ccc2n1CCC2C(=O)O` (stereo not drawn) [KETOROLAC]: the half-life in data set [1] was > 4 h; in data set [2], > 4 h; in [3] it was > 4 h; in [4], > 4 h; in data set [20], 1.65 h; in data set [27], 1.99 h. The Activity result with Mus musculus [5] and with Mus musculus [7] was “Dose-dependent effect” each time. Also, the result with Mus musculus [17] was inactive. Also, the result in the data set with Mus musculus [18] was Active. For the same molecule, the UI in the data set on Mus musculus [19] came out at 10. Also, the Tmax in data set [21] was found to be 1 h. For the same molecule, the Cmax in data set [22] is 400 ng/mL. This molecule yielded an AUC(0-t) at 6 h in [23] of 855 ng·h/mL. This molecule also gave an AUMC in the data set on Rattus norvegicus [24] of 3300 ng·h/mL. For the same molecule, the MRT in data set [25] was 3.1 h. In addition, the CL/F in data set [26] is 1.57 mL/min.
